High-throughput results: PubChem BioAssay, several laboratories
Shown are actives, neighbours in structure and some others; about 1.8% of the full set was active somewhere.
MT1-MMP act inh: blockers of MT1-MMP proenzyme processing, primary screen, HT1080 RFP-PRO-GFP cells, GFP/RFP fluorescence. GFP/RFP ratio change, % at 20 µM. 0.061% of 360,000 active. Matrix metalloproteinase-14 (Homo sapiens), P50281. GFP/RFP ratio fluorescence, overnight; percent of plate control window, DMSO zero;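 active = GFP/RFP ratio change of at least 30% with cell ATP level not reduced by more than half and red fluorescence within 50% of control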
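Assay system: HT1080 RFP-PRO-GFP cells | Dosing: 20 µM single dose, 1% DMSO | Incubation: Cells overnight before dosing, compound overnight, 37 °C, 5% CO2 | Evaluation: GFP/RFP fluorescence ratio | Control set: DMSO-only wells and HT1080 RFP-L50D-GFP cell wells as references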
iPSC survival up: enhancers of single-cell hiPSC survival, primary screen, ATPlite luminescence; survival enhancement, % at 20 µM; 100% = ROCK inhibitor wells, 0% = DMSO; 0.044% of 360,000 active; AID 602274, 2012; in the data active = survival enhancement above about 18%;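 also: cells exposed to compounds for 16 hours before the ATP read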
rRNA inh HTS: reduced GFP signal of wild-type E. coli, primary screen, bacterial rRNA inhibitor project, GFP/RFP fluorescence, OD600, single point. E. coli WT GFP vs humanized-ribosome RFP mutants, 24 h; active compounds read low; DMSO median 0, no signal -100. GFP signal change (wild-type ribosome), % (test concentration not listed). 1.6% of 350,000 active;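 active = significant combined selectivity score with lowered wild-type GFP, culture density cut under 30%, mutant RFP and density less affected; inactive = any of these conditions unmet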
SKN-1 inh: suppressors of acrylamide-induced Pgst-4::GFP reporter in worms, primary screen, SKN-1 inhibitor project, whole organism, uHTS, GFP/RFP fluorescence ratio, strain VP596; AID 624304, 2012; 0.49% of 360,000 active; C. elegans VP596 Pgst-4::GFP/RFP ratio, 24 h; inhibition, % at 21.8 µM;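 active = interference check ratio from 0.5 to 1.5 plus GFP to RFP signal ratio inhibition reaching or exceeding a fixed threshold, cut at about 30% in these data, passing the limit was not always enough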
Cneo AK release: Cryptococcus neoformans cell lysis inducers, primary screen, AK release luminescence, single concentration; lysis activity, % at 15 µM; 0.2% of 360,000 active; AID 651654, 2012; C. neoformans lysis, adenylate kinase release luminescence, 4 h; normalised: neutral wells 0, clomiphene wells 100;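 active = mean lysis activity across replicates of at least 80%, whatever share of replicates individually reach that level; inactive = mean lysis activity below 80%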
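Material – log-phase Cryptococcus neoformans yeast cells · Input – 5 × 10^6 yeast cells/mL · Medium – fresh YPD growth medium · Doses – single compound concentration per well · Timing – static 4 h at 37 °C with compound, 1 h detection · Detection – adenylate kinase release luminescence · Read-out – signal increase indicating cell lysis · Control set – Clomiphene as positive lysis control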
DAGLB inh: DAGLB lipase inhibitors, primary screen, biochemical, fluorescence, HTS. Diacylglycerol lipase-beta (Homo sapiens), Q8NCG7. inhibition, % at 5.17 µM. AID 504411, 2011. HEK293T DAGLB membrane lysate, EnzChek fluorogenic substrate. 0.059% of 340,000 active; in the data active = inhibition above about 34%;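 also: 0% = enzyme with vehicle and 100% = wells lacking enzyme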
Target sequence (Q8NCG7 whole entry, looked up): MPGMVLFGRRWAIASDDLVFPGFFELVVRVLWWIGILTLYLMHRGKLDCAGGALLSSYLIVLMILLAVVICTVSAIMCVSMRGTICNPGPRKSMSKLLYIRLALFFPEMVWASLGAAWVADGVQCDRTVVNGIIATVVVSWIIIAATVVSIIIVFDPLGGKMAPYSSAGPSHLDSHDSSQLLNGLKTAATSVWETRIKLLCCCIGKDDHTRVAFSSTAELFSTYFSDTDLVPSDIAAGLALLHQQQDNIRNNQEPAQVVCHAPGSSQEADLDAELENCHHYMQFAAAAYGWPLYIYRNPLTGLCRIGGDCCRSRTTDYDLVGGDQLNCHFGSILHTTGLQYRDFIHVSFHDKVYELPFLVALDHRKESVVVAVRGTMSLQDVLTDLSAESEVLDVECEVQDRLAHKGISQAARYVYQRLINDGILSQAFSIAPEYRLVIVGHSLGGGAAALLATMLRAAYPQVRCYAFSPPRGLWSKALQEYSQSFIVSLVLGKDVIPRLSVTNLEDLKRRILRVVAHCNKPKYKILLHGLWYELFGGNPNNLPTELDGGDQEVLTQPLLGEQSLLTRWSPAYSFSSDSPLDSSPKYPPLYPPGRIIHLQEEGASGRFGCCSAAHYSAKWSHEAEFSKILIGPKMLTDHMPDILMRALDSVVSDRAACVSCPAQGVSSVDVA
* marks the source's active call; other numbers are inactive results.

CN(C)c1ccc(C(=O)/C=C/c2ccco2)cc1 was read as MT1-MMP act inh 0, iPSC survival up -3, SKN-1 inh 24 and DAGLB inh 1.
Screening Cc1cc(C)c(NC(=O)CN2C(=O)NC3(CCCCC3)C2=O)c(C)c1 returned MT1-MMP act inh -3, iPSC survival up -2, rRNA inh HTS 4, SKN-1 inh -8, Cneo AK release -3 and DAGLB inh -2.
Screening C[C@H](NC(=O)C[C@H]1CC[C@H](NC(=O)CN2CCOCC2)[C@H](CO)O1)c1ccccc1 returned rRNA inh HTS -2 and Cneo AK release 17.
For CC(=O)N(CCOc1ccccc1)CCOc1ccccc1 the results were MT1-MMP act inh -2, iPSC survival up 0, rRNA inh HTS -23*, SKN-1 inh 3 and DAGLB inh 1.
CCC(=O)N1CCN(c2ccc(Cl)cc2NC(=O)c2ccc([N+](=O)[O-])o2)CC1 was read as MT1-MMP act inh 6, iPSC survival up 0, rRNA inh HTS 6, SKN-1 inh -12, Cneo AK release 0 and DAGLB inh 0.
For O=C1NC(=O)C(c2cn(-c3ccccc3)nc2-c2ccc(F)cc2)N1 (stereo not drawn) the results were MT1-MMP act inh -6, iPSC survival up 1, SKN-1 inh 0, Cneo AK release -1 and DAGLB inh 2.
Screening [O-]C1=N/[N+](=C/c2ccccc2Cl)CC1 returned MT1-MMP act inh 7, iPSC survival up 13, SKN-1 inh 35*, Cneo AK release -2 and DAGLB inh 0.
`C[C@@H]1CN([C@@H](C)CO)C(=O)Cc2cc(NC(=O)NC3CCCCC3)ccc2O[C@H]1CN(C)Cc1ccc(C(F)(F)F)cc1` gave rRNA inh HTS 1 and Cneo AK release 0.
O=C(N/N=C/c1cccc(Oc2ccccc2)c1)c1ccncc1 was read as MT1-MMP act inh -2, iPSC survival up 0, rRNA inh HTS -21*, SKN-1 inh 4 and DAGLB inh 0.
Cc1ccc(S(=O)(=O)Nc2ccc3c(c2)C(=O)N([C@@H](C)CO)C[C@@H](C)[C@@H](CN(C)S(=O)(=O)c2ccc(Cl)cc2)OCCCC[C@H](C)O3)cc1 was read as rRNA inh HTS 4 and Cneo AK release 101*.
C[C@@H]1CN([C@@H](C)CO)C(=O)Cc2cc(NC(=O)Nc3cccc4ccccc34)ccc2O[C@@H]1CN(C)S(=O)(=O)c1cccs1 was read as rRNA inh HTS -2 and Cneo AK release 95*.
`CN(C)C(=O)c1ccc(NC(=O)CSc2nc3ccccc3[nH]2)cc1` gave MT1-MMP act inh 6, iPSC survival up 2, rRNA inh HTS -21*, SKN-1 inh 8 and DAGLB inh -1.
Cc1ccc(S(=O)(=O)N(C)C[C@H]2Oc3c(NC(=O)c4nc5ccccc5s4)cccc3C(=O)N([C@@H](C)CO)C[C@@H]2C)cc1 was read as rRNA inh HTS 4 and Cneo AK release -9.
`CC1=NN(c2ccccc2)C(=O)/C1=C\C=C1\N(C)c2ccccc2C1(C)C` gave MT1-MMP act inh 5, iPSC survival up -2, SKN-1 inh 38* and DAGLB inh 21.
COc1ccc(OC)c(/C=C/C(=O)Oc2ccc(C(C)=O)cc2)c1 was read as MT1-MMP act inh -1, iPSC survival up 0, rRNA inh HTS -24*, SKN-1 inh 22, Cneo AK release -1 and DAGLB inh -4.
For Clc1ccc2oc(-c3ccccc3)nc2c1 the results were MT1-MMP act inh -1, iPSC survival up 3, SKN-1 inh 28, Cneo AK release -1 and DAGLB inh -2.
Screening CC(OC(=O)/C(C#N)=C/c1ccc(N(C)C)cc1)C(=O)N(C)c1ccccc1 (stereo not drawn) returned MT1-MMP act inh -50, iPSC survival up 0, rRNA inh HTS -7, SKN-1 inh 46*, Cneo AK release -2 and DAGLB inh -11.
`CN(C)C(=O)c1ccc(-c2ccc(C3[C@H]4CNC[C@@H]3N4CC3CCCCC3)cc2)cc1` (stereo partly drawn) gave rRNA inh HTS -3.
`O=C(Nc1ccccc1N1CCCC1)C1CC(=O)N(Cc2ccccc2)C1` (stereo not drawn) gave MT1-MMP act inh 1, iPSC survival up 0, rRNA inh HTS -7, SKN-1 inh 5, Cneo AK release 1 and DAGLB inh 1.
Screening COc1cccc(CN2[C@@H](CO)[C@H](c3ccccc3)C23CN(C(=O)C2CCCC2)C3)c1 returned rRNA inh HTS 1.
`CN1C(=O)c2cc(NC(=O)Nc3ccccc3)ccc2OC[C@H]2O[C@@H](CC(=O)O)CC[C@@H]21` gave rRNA inh HTS 2 and Cneo AK release 11.
C=CCn1c(=O)c2ccccc2n2c(SCc3nc4ccccc4s3)nnc12 was read as MT1-MMP act inh -1, iPSC survival up -2, SKN-1 inh 18, Cneo AK release -4 and DAGLB inh -2.
O=c1[nH]nc(CNc2ccc(C(F)(F)F)cc2)c2ccccc12 was read as MT1-MMP act inh 1, iPSC survival up 2, SKN-1 inh -2, Cneo AK release 2 and DAGLB inh 1.
COc1ccc(-c2noc(CSc3nnc(Cc4ccccc4)n3-c3cccc(C)c3)n2)cc1OC was read as MT1-MMP act inh -2, iPSC survival up 0, rRNA inh HTS -26*, SKN-1 inh 18, Cneo AK release -2 and DAGLB inh -6.
`Clc1ccc(-c2cnc3ccccc3n2)cc1` gave MT1-MMP act inh 5, iPSC survival up -3, SKN-1 inh 42* and DAGLB inh -8.
`COc1ccc(C2/C=C\CN(C(=O)Nc3ccccc3)CC(=O)N2Cc2ccc(F)cc2)cc1` (stereo not drawn) gave MT1-MMP act inh -1, iPSC survival up 3, rRNA inh HTS -27*, SKN-1 inh 1, Cneo AK release -1 and DAGLB inh -3.
For O=C(C[C@H]1C[C@H]2c3cc(NC(=O)NC4CCCC4)ccc3O[C@H]2[C@@H](CO)O1)NCc1cccc(F)c1 the results were rRNA inh HTS 5.
COc1cccc(C2c3cc4c(cc3OC(N3CCCC3)C2C)OCO4)c1O (stereo not drawn) was read as MT1-MMP act inh -4, iPSC survival up 2, rRNA inh HTS -20*, SKN-1 inh 27 and DAGLB inh -2.
For CC(C)(CNS(C)(=O)=O)SCc1ccc(Cl)cc1 the results were MT1-MMP act inh 2, iPSC survival up 1, rRNA inh HTS -32*, SKN-1 inh -7 and DAGLB inh -3.
